Yeast life ext = compounds extending yeast replicative lifespan, primary screen, S. cerevisiae, OD615. S. cerevisiae growth with nicotinamide; deaD strain in restrictive glucose medium. inhibition of the nicotinamide effect, % at 10 µM. 130,000 compounds, 0.68% hits. AID 775, 2007;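 active = inhibition above a set limit, placed 3 SD over the median of all compounds, cut at about 26% in these data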
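Assay system: engineered S. cerevisiae DeaD replicative-lifespan strain, galactose-grown log-phase cells; medium: restrictive CSMM-D dextrose medium; also added: nicotinamide, 1.5 mM, co-present with compound; schedule: 48 h compound exposure at 30 °C, humidified; detection: absorbance at 615 nm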
RAM inhibit = inhibitors of the yeast RAM network, primary screen, dse1pr::URA3 reporter, 5-FOA selection | S. cerevisiae dse1pr::URA3 reporter, 5-FOA growth OD615, 2 d; analog-sensitive cbk1-as2 kinase mutant strain | inhibition, % at 50 µM | 190,000 compounds, 1.8% hits | AID 868, 2007;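 active = inhibition above a set limit, 3 SD over mean compound inhibition, cut at about 8.4% in these data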;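 also: inhibition rescues growth on 5-FOA so higher OD means more RAM inhibition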
Insulin prom up = insulin promoter activators in MIN6 cells, imaging, high-content screening, mouse beta cells. 190,000 compounds, 0.3% hits. z-score at 5 µM. AID 1625, 2009. MIN6 insulin promoter-GFP reporter; stronger effect = higher value;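 active = z-score above 3 at 5 µM with at least 500 cells counted in the well; inconclusive = wells under 500 cells, flagged as cytotoxic or low count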
Yeast growth inh = growth inhibitors of yeast BB579 in restrictive medium, primary screen, yeast lifespan-shortening project, S. cerevisiae | AID 804, 2007 | 140,000 compounds, 0.51% hits | OD615, 48 h | inhibition, % at 10 µM;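 active = inhibition above a set limit, 3 SD over the mean compound inhibition, cut at about 44% in these data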
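Test system: DeaD yeast strain BB579 / Buffer or medium: restrictive glucose-based CSMM-D medium / Doses: single 10 µM dose / Schedule: 4 h cell preincubation, 48 h compound exposure, 30 °C humidified / Technique: culture absorbance at 615 nm / Controls: amphotericin B positive control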
Insulin prom inh = inhibitors of insulin promoter-driven GFP, primary screen, imaging, TRM-6 cells, eGFP reporter, cell count; reporter expression induced with tamoxifen; inhibition, % at 2 µM; 130,000 compounds, 0.9% hits;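 active = inhibition above the mean plus 3 SD, with well images judged a real hit on visual review, cut at about 60% in these data, passing the limit was not always enough; inconclusive = inhibition over the cutoff but images rejected on review; inactive = inhibition not above the cutoff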
Each line names hits and unclear results; the compound was inactive in the other large screens. An excerpt weighted towards active compounds, which were near 3.1% of everything screened.

O=C(CSc1nc2ccccc2s1)N/N=C/c1ccc(C(=O)O)cc1	RAM inhibit 10.1 (no result: Yeast life ext, Yeast growth inh)
Cn1cnnc1SC1c2cccc3cccc(c23)C1NS(=O)(=O)c1ccccc1 (configuration not stated)	none
CCOC(=O)C1(Cc2ccccc2C(F)(F)F)CCN(C(=O)c2cc(C(C)=O)n[nH]2)CC1	none (no result: Yeast life ext, Insulin prom up, Yeast growth inh, Insulin prom inh)
O=C(NCc1ccccc1)c1ccc(S(=O)(=O)N2CCCC2)cc1	none (no result: Insulin prom up)
O=C(O)c1cccc(N/N=C/c2sc(N3CCOCC3)nc2-c2ccccc2)c1	none
COc1ccccc1-n1c(=O)[nH]c2c(C(N)=O)nc(CC(C)C)nc21	none (no result: Insulin prom inh)
C=CCN1C(C(=O)c2ccccc2)=C(OC(=O)COc2ccccc2)c2ccccc2S1(=O)=O	Yeast growth inh 90 (no result: Insulin prom up)
O=C(N/C(=C\c1cn(-c2ccccc2)nc1-c1ccc(Cl)cc1)C(=O)N1CCOCC1)c1ccccc1	none
COc1ccc(Cc2nc(C(=O)Nc3ccc(Cl)cc3)cs2)cc1	RAM inhibit 8.8 (no result: Insulin prom inh)
O=c1cc([O-])[n+]2c3n1CCCN3CCC2	none
O=C1C=C(NCc2ccc3c(c2)OCO3)CC(c2ccccc2)C1 (configuration not stated)	none (no result: Yeast life ext, Yeast growth inh, Insulin prom inh)
CCCCSc1nc(NCc2ccco2)c2c3c(sc2n1)COC(C)(C)C3	RAM inhibit 10
O=C(CNC(=O)c1ccc(Cl)cc1Cl)Nc1ccc(F)cc1	none (no result: Yeast life ext, RAM inhibit, Yeast growth inh, Insulin prom inh)
Cn1cccc1C(=O)Nc1nc(-c2ccccn2)cs1	Yeast growth inh 46
O=Nc1c(O)n(Cc2ccc(Cl)cc2)c2ccccc12	Insulin prom up 3
C[n+]1ccc(C(=O)N/N=C/c2ccco2)cc1	none (no result: Insulin prom inh)
Cn1c(SCC2CCCO2)nnc1-c1cccc([N+](=O)[O-])c1 (configuration not stated)	none (no result: Yeast life ext, Yeast growth inh, Insulin prom inh)
COCC(=O)Nc1ccc(S(=O)(=O)NCCc2ccccc2)cc1	Insulin prom inh 100
CC1Cc2ccccc2N1C(=O)CN(C)S(=O)(=O)c1cccc2cccnc12 (configuration not stated)	none (no result: Insulin prom inh)
Cc1ccc(CNC(=O)CCC2CCCN(Cc3c(C)nn(C(C)C)c3C)C2)o1 (configuration not stated)	none (no result: Yeast life ext, Insulin prom up, Yeast growth inh)
CCOc1ccc(NC2=NCC(=O)N2Cc2cccs2)cc1	Insulin prom up 4.8
O=C(CCl)N1c2ccccc2OCC1c1ccccc1 (configuration not stated)	Yeast life ext 47, Insulin prom up inconclusive (no result: Insulin prom inh)
COC(=O)c1ccc(CC(=O)c2nc3ccccc3s2)cc1	none (no result: Insulin prom inh)
COCCCn1c(=S)[nH]c2sc3c(c2c1=O)CCCS3	none (no result: Yeast life ext, Yeast growth inh, Insulin prom inh)
CCCCNC(=O)N1c2ccccc2CC1C (configuration not stated)	none (no result: Yeast life ext, Yeast growth inh)
Cn1nc(C(=O)OCc2ccc(F)cc2)c2ccccc2c1=O	RAM inhibit 10 (no result: Yeast life ext, Yeast growth inh)
CCc1ccc(OCC(=O)Nc2ccc(N3CCN(S(C)(=O)=O)CC3)cc2)cc1	none (no result: Yeast life ext, Yeast growth inh, Insulin prom inh)
CCOc1cc(C)c(S(=O)(=O)Nc2ccc3cn[nH]c3c2)cc1C	Insulin prom up 4.2 (no result: Insulin prom inh)
Nc1nsc2ccccc12	Yeast growth inh 46
Cc1nn(-c2cccc(C(F)(F)F)c2)c(Cl)c1/C=N/Nc1cccc(C(=O)O)c1	Yeast growth inh 94
O=C(CN(c1ccccc1F)S(=O)(=O)c1ccccc1)NC1CCCCCC1	RAM inhibit 11
O=C(Nc1ccc(Cl)cc1)N1CC=CCC1	Insulin prom inh 63
O=C(COC(=O)c1cccc(S(=O)(=O)NCc2ccccc2)c1)c1ccc2c(c1)OCCO2	none (no result: Insulin prom inh)
CCOC(=S)SCC(=O)N1CCc2ccccc2C1C1C(=O)CC(C)(C)CC1=O (configuration not stated)	Yeast life ext 37 (no result: Insulin prom inh)
CC1=C(C(=O)OCc2ccccc2)C(c2ccc3ccccc3c2)NC(=O)N1CCCCCC(=O)O (configuration not stated)	none (no result: Insulin prom up)
O=C(COc1ccccc1)NCCSCc1ccc(Cl)cc1	RAM inhibit 9.9
Cc1ccc(OCC(=O)O/N=C(\N)Cc2ccc([N+](=O)[O-])cc2)cc1C	none (no result: Yeast life ext, RAM inhibit, Yeast growth inh, Insulin prom inh)
COC(=O)c1c(O)c2ccccc2[nH]c1=O	Yeast life ext 41
COc1ccc(CCNC(=O)CSc2cn(Cc3ccccc3)c3ccccc23)cc1OC	RAM inhibit 10
COC(=O)c1cnn(-c2ccccc2)c1/C=N/NC(=S)Nc1ccc(Cl)cc1	none (no result: Yeast life ext, RAM inhibit, Yeast growth inh, Insulin prom inh)
O=C(N/N=C/c1ccc(F)cc1)c1c(O)c2ccccc2[nH]c1=O	Yeast life ext 57 (no result: Insulin prom inh)
COc1ccc(N(C(=O)c2cc3ccccc3oc2=O)C2C=CS(=O)(=O)C2)c(OC)c1 (configuration not stated)	none (no result: Yeast life ext, Yeast growth inh, Insulin prom inh)
CCOC(=O)c1cc(-c2ccccc2)n(CCC(=O)N2CCN(c3ccccn3)CC2)c1C	none
N#Cc1c(SCC(=O)O)nc(N2CCCCC2)c2c1CCCC2	none
CCOC(=O)c1nnn(-c2nonc2-n2cccc2)c1CCl	Yeast life ext 55
CC(=O)c1cccc(N(C(=O)Cn2nnc3ccccc32)C(C(=O)NCc2ccccc2)c2ccccn2)c1 (configuration not stated)	none
O=C(O)c1ccc2c3c(ncnc13)-c1ccccc1C2=O	Yeast growth inh 96 (no result: Insulin prom inh)
CC1Cc2ccccc2N1C(=O)CSc1nnnn1Cc1ccccc1 (configuration not stated)	RAM inhibit 8.7
Cc1cccc(-c2ncc(CN3CCCC(CO)(Cc4ccccc4C)C3)cn2)c1 (configuration not stated)	Insulin prom up 3.1 (no result: Yeast life ext, Yeast growth inh, Insulin prom inh)
CCOc1cc(NC(=O)c2ccccn2)c(OCC)cc1NC(=O)c1ccccc1	RAM inhibit 9.7 (no result: Yeast life ext, Yeast growth inh)
COc1ccc(Cc2nc(C(=O)Nc3ccccc3)cs2)cc1	none (no result: Insulin prom up)
N#Cc1c2c(c(-n3cnc4ccccc43)n3c1nc1ccccc13)CCC2	Insulin prom up 4.79
CCc1cc2c(NCC3CCCO3)ncnc2s1 (configuration not stated)	Insulin prom inh 74
O=C(CCc1ccccc1)NCCCN1CCOCC1	Yeast life ext 66 (no result: Insulin prom inh)
Cc1ccc(S(=O)(=O)NC(C)(C)CSc2ncccn2)cc1	none (no result: Yeast life ext, Insulin prom up, Yeast growth inh)
CC1CC(C)(C)Nc2ccc(N=O)cc21 (configuration not stated)	Insulin prom up 4.1 (no result: Yeast life ext, Yeast growth inh)
CCCCCCCNC(=O)C1CC(=O)N(C)C(=Nc2ccc(OC)cc2)S1 (configuration not stated)	RAM inhibit 9.3
CCN(CC)c1nc2ccccc2nc1-n1nc(C)cc1C	none
CCN1CCN(c2cc(N3CCc4ccccc4C3)c(F)cc2[N+](=O)[O-])CC1	none (no result: Insulin prom inh)
C=CCOC(=O)/C(=C\c1ccc(OC)cc1)NC(=O)c1ccco1	none (no result: Insulin prom inh)
COc1cccc(-c2c(C#N)c(SC)nc3cc(C)nn23)c1	none (no result: Yeast life ext, RAM inhibit, Yeast growth inh, Insulin prom inh)
Cc1cc(C)nc(N/N=C/C2=C(N3CCOCC3)C(=C\c3ccc(Cl)cc3)/CC2)n1	Yeast growth inh 51.7 (no result: Insulin prom up)
COc1cc(/C=C2\SC(=S)N(C(C(=O)O)c3ccccc3)C2=O)ccc1O (configuration not stated)	none (no result: Yeast life ext, RAM inhibit, Yeast growth inh, Insulin prom inh)
CCOc1ccc(C2NC(=O)C(C#N)=C(S)N2c2ccc(OC)cc2)cc1OC (configuration not stated)	Insulin prom inh 80
CC(C)(C)n1nnnc1C(c1cccs1)N(Cc1ccccc1)Cc1ccco1 (configuration not stated)	RAM inhibit 9.6
O=C(O)C(Cc1ccccc1)N1C(=O)/C(=C/c2cccnc2)SC1=S (configuration not stated)	none (no result: Yeast life ext, RAM inhibit, Yeast growth inh, Insulin prom inh)
